Test results as given in PubChem BioAssay.
The source made the active and inactive calls.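 Rule for the calls, unless noted: active = viability at or under a set limit in both replicates, limit being median viability minus 3 SD (cut at about 48% in these data, passing the limit was not always enough); inconclusive = at or under the limit in just one replicate; inactive = at or above the limit in both replicates.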

Columns and labels:
[1] = reducers of endogenous Her2 protein level, primary screen, SKBR3 breast tumor cells, AlphaScreen, ATP viability (AID 461;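 active = Her2 level under about 52% in both replicate screens, with viability over 70% of control, limit read from the data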;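 for Her2 level: lower value means less Her2 protein in the cells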;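 for viability: percent of carrier control wells set as 100% viability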); conditions: 18-24 h, measured here: SKBR3 viability, ATP luminescence, at 10 µM
[2] = biological target: Receptor tyrosine-protein kinase erbB-2 (Homo sapiens) (UniProt P04626); test: as above; conditions: 18-24 h, at 10 µM, stronger effect = lower value
[3] = SK-BR-3 cell growth inhibitors, pilot screen, 24 h, human (AID 572;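 active = viability at or below 10% of carrier control in both of two separate runs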;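 note: compound exposure lasted between 18 and 24 h rather than exactly 24 h; 100% = carrier-treated control wells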); conditions: SK-BR-3 viability, CellTiter-Glo luminescence, at 10 µM, stronger effect = lower value
[4] = HUVEC growth inhibition – cell-based, human, primary screen (AID 575;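 active = viability at or below 30% in both replicate assays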;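 note: 100% = median of untreated cell wells with 0.1% DMSO on each plate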); conditions: HUVEC proliferation, CellTiter-Glo luminescence, 72 h; at 10 µM; stronger effect = lower value
In short: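 Test system: HUVEC primary cells. Quantity: 1250 endothelial cells in each well. Dosing: single-point 10 µM, DMSO 0.1% final. Incubation: 72 h treatment at 37 °C. Measured by: CTG luminescence. Control set: DMSO cell controls and MePR drug controls. Plate: collagen-coated 384-well format.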

[5] = growth inhibitors of H69AR lung tumor, primary screen, human, duplicate replicates (AID 580); conditions: H69AR lung tumor cells viability, ATP luminescence, 72 h; at 10 µM; stronger effect = lower value;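 note: 100% = mean luminescence of untreated wells and 0% = no signal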
[6] = reversal of MRP1-mediated doxorubicin resistance, pilot screen, H69AR cells, doxorubicin co-treatment (AID 601;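 active = viability loss from added drug above about 55%, and viability with drug at most 40%, in both replicates, limit read from the data, passing the limit was not always enough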); conditions: CellTiter-Glo, 72 h, at 10 µM; for differential viability (reversal): stronger effect = higher value
[7] = 384-well plate pilot, post-Golgi transport modulator project, inhibition of yeast transport mutant growth (AID 636; in the data active = inhibition above about 31%); conditions: absorbance 615 nm, about 18 h, stronger effect = higher value
[8] = growth suppression of yeast trafficking mutant, preliminary HTS, modulators of trafficking downstream of Golgi apparatus project, 1536-format plate, OD 615 nm (AID 637; in the data active = inhibition above about 30%); conditions: yeast transport mutant growth, absorbance 615 nm, 18 h; stronger effect = higher value
[9] = H69AR cells + 2 uM doxorubicin, measured here: viability with 2 uM doxorubicin, stronger effect = lower value
[10] = H69AR cells, compound alone cytotoxicity

Sequence of Receptor tyrosine-protein kinase erbB-2 (Homo sapiens) (P04626 whole entry, looked up): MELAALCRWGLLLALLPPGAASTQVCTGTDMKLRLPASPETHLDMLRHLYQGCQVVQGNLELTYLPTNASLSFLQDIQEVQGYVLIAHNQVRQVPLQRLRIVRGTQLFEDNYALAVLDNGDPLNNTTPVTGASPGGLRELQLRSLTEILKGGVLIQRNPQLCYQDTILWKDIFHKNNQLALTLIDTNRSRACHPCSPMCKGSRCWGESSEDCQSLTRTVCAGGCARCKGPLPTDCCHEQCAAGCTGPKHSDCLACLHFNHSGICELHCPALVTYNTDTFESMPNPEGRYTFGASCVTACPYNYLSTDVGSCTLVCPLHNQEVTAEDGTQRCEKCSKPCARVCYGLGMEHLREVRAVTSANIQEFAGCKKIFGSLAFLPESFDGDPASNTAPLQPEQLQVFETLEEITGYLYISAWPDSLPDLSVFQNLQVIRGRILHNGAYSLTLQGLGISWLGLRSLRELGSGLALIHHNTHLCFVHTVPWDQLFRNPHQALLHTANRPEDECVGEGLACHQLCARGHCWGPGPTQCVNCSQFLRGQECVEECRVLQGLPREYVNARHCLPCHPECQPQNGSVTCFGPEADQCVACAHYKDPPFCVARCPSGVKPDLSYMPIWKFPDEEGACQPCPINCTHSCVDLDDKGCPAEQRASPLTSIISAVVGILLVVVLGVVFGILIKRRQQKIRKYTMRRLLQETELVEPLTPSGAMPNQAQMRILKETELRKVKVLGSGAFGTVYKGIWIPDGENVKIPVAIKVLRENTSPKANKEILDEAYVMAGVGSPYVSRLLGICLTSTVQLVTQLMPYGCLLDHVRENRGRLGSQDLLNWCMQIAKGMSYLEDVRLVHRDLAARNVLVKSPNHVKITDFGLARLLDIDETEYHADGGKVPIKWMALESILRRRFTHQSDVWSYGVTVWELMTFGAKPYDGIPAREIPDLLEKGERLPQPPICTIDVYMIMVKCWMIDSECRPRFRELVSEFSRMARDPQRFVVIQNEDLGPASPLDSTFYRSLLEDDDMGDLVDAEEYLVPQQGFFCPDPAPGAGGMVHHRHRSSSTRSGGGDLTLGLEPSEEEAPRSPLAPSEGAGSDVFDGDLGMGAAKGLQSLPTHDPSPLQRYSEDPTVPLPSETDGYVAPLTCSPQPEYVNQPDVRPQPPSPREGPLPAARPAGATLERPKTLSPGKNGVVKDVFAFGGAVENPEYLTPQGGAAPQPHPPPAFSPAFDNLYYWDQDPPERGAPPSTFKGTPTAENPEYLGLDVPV

SMILES	viability [1] [%]	Her2 level [2]	viability [3]	viability [4]	viability [5]	differential viability (reversal) ([6]; H69AR cells + 2 uM doxorubicin)	viability [6, 9] [%]	viability [6, 10] [%]	inhibition [7]	inhibition [8]
CS(=O)(=O)N(CC(=O)Nc1cccc(F)c1)Cc1ccccc1	78.5	87.5% (inactive)	78.5% (inactive)	87.5% (inactive)	103% (inactive)	13.1% (inactive)	90	103	-3.78% (inactive)	2.3% (inactive)
CCCCCCC(=O)c1c(C)[nH]c(C(=O)OCC)c1C	98	86.5% (inactive)	98% (inactive)	60.2% (inactive)	92.7% (inactive)	6.9% (inactive)	85.8	92.7	-5.73% (inactive)	4.03% (inactive)
CC(C)C(C(=O)Nc1ccc2c(c1)OCO2)N1C(=O)c2ccccc2C1=O (stereo not given)	122	92% (inactive)	122% (inactive)	94.3% (inactive)	96.1% (inactive)	2.06% (inactive)	94.1	96.1	-4.03% (inactive)	1.15% (inactive)
O=C(O)CCn1c(SCc2ccccc2)nc2ccccc21	116	107% (inactive)	116% (inactive)	112% (inactive)	89.3% (inactive)	12.2% (inactive)	77	89.3	-5.73% (inactive)	5.65% (inactive)
O=C(CN1CCN(c2nc(-c3ccccc3)cs2)CC1)Nc1ccc2c(c1)OCO2	90.5	99% (inactive)	90.5% (inactive)	89.9% (inactive)	101% (inactive)	5.71% (inactive)	95.5	101	-3.87% (inactive)	-7.1% (inactive)
O=c1c[n+]([O-])c2ccccc2n1OCc1ccccn1	94	89.5% (inactive)	94% (inactive)	94.7% (inactive)	105% (inactive)	12.1% (inactive)	92.7	105	-2.11% (inactive)	-4.29% (inactive)
NC(=O)C1(N2CCCCC2)CCN(CC(=O)Nc2cc(Cl)ccc2Cl)CC1	105	91.5% (inactive)	105% (inactive)	81.6% (inactive)	91.8% (inactive)	-11.5% (inactive)	103	91.8	-1.6% (inactive)	2.79% (inactive)
CCOCC(=O)Nc1nc2ccc(OC)cc2s1	107	102% (inactive)	107% (inactive)	93.9% (inactive)	90.4% (inactive)	8.94% (inactive)	81.5	90.4	0.79% (inactive)	5.57% (inactive)
Cc1nn(C)cc1/C=N/O	100	105% (inactive)	100% (inactive)	95.8% (inactive)	104% (inactive)	7.1% (inactive)	96.5	104	-7.47% (inactive)	1.45% (inactive)
COc1cccc2cc(C(=O)N3CCc4ccccc43)c(=O)oc12	92	74% (inactive)	92% (inactive)	95.2% (inactive)	94.2% (inactive)	4.2% (inactive)	90	94.2	-3.03% (inactive)	0.63% (inactive)
CN(Cc1ccccc1)Cc1nc2c([nH]1)c(=O)[nH]c(=O)n2C	92	90.5% (inactive)	92% (inactive)	79.2% (inactive)	90.9% (inactive)	8.36% (inactive)	82.6	90.9	-3.6% (inactive)	-1.31% (inactive)
CC(C)(C)c1ccc(O)c(N)c1	86	93.5% (inactive)	86% (inactive)	106% (inactive)	94.2% (inactive)	-0.85% (inactive)	95.1	94.2	-5.21% (inactive)	-3.33% (inactive)
O=C(C1CCC(CNS(=O)(=O)c2cccc3cccnc23)CC1)N1CCCC1 (stereo not given)	98.5	104% (inactive)	98.5% (inactive)	99.9% (inactive)	99.9% (inactive)	3.37% (inactive)	96.6	99.9	-1.07% (inactive)	-6.72% (inactive)
COC(=O)c1ccccc1NC(=O)Nc1cc(C)cc(C)n1	96	86% (inactive)	96% (inactive)	103% (inactive)	102% (inactive)	6.95% (inactive)	94.8	102	-1.58% (inactive)	-1.9% (inactive)
CC(C)Cc1n[nH]c(=O)[nH]1	118	115% (inactive)	118% (inactive)	93.9% (inactive)	98.4% (inactive)	9.75% (inactive)	88.7	98.4	-6.93% (inactive)	-9.84% (inactive)
O=C(O)CCC(=O)Nc1nc(-c2ccccc2)cs1	92	84.5% (inactive)	92% (inactive)	98.5% (inactive)	91.3% (inactive)	-4.88% (inactive)	96.1	91.3	-6.4% (inactive)	-1.48% (inactive)
O=C(Nc1cccc2c1CCCC2)C1CCN(c2nnnn2-c2ccccc2)CC1	92	99% (inactive)	92% (inactive)	97.7% (inactive)	89.2% (inactive)	5.29% (inactive)	83.9	89.2	-0.13% (inactive)	-6.45% (inactive)
NC(=O)CSCc1ccc(Br)cc1	100	91.5% (inactive)	100% (inactive)	98.6% (inactive)	108% (inactive)	0.415% (inactive)	108	108	-4.67% (inactive)	2.62% (inactive)
CC(=O)c1c(C)[nH]c(C(=O)OCc2nnc(-c3ccccc3)o2)c1C	92	96.5% (inactive)	92% (inactive)	70.4% (inactive)	72.6% (inactive)	-5.71% (inactive)	78.3	72.6	0% (inactive)	26.7% (inactive)
COc1ccc(CNC(=O)C(c2ccco2)N(Cc2cccs2)C(=O)Cc2cccs2)cc1 (stereo not given)	96.5	86.5% (inactive)	96.5% (inactive)	67.5% (inactive)	72.5% (inactive)	8.17% (inactive)	64.3	72.5	-1.95% (inactive)	-4.29% (inactive)
CC(=O)Nc1sc2c(c1C#N)CCCCC2	132	113% (inactive)	132% (inactive)	82.2% (inactive)	95.6% (inactive)	5.43% (inactive)	90.2	95.6	-4.93% (inactive)	-2.54% (inactive)
CCOC(=O)C1CCN(c2c(NC3CCCCCCC3)c(=O)c2=O)CC1	90	112% (inactive)	90% (inactive)	92.2% (inactive)	79.7% (inactive)	8.71% (inactive)	71	79.7	0.64% (inactive)	0.5% (inactive)
COc1ccccc1OCc1ccc(C(=O)Nc2ccncc2)o1	79.5	92% (inactive)	79.5% (inactive)	84.9% (inactive)	89.4% (inactive)	-0.005% (inactive)	89.4	89.4	-3.07% (inactive)	6.61% (inactive)
O=C(c1ncc[nH]1)c1ccccc1C(=O)N1CCOCC1	118	112% (inactive)	118% (inactive)	100% (inactive)	90.3% (inactive)	3.04% (inactive)	87.3	90.3	-5.21% (inactive)	1.75% (inactive)
O=C(Nc1nccs1)c1ccc(Cl)c(S(=O)(=O)N2CCCCC2)c1	89	65% (inactive)	89% (inactive)	84.3% (inactive)	87.2% (inactive)	-9.49% (inactive)	96.7	87.2	-5.81% (inactive)	3.83% (inactive)
O=C(c1cccs1)c1cn(CC(=O)N2CCc3ccccc3C2)c2ccccc12	93	108% (inactive)	93% (inactive)	86.1% (inactive)	86.9% (inactive)	7.43% (inactive)	79.5	86.9	-6.13% (inactive)	1.45% (inactive)
CC1(C)Cc2c(sc3c2c(=N)n(Cc2ccco2)c(=O)n3Cc2ccccc2)CO1	98.5	88.5% (inactive)	98.5% (inactive)	90.1% (inactive)	71.9% (inactive)	28.9% (inactive)	43	71.9	-1.82% (inactive)	-1.27% (inactive)
CCC(C)(C(=O)NC1CCCC1)N(Cc1cccs1)C(=O)Cc1cccs1 (stereo not given)	122	93% (inactive)	122% (inactive)	103% (inactive)	96.8% (inactive)	15.6% (inactive)	81.3	96.8	-7.53% (inactive)	-0.63% (inactive)
CCCc1cc(=O)n2[nH]cnc2n1	104	102% (inactive)	104% (inactive)	110% (inactive)	100% (inactive)	3.53% (inactive)	96.6	100	-6.22% (inactive)	0.67% (inactive)
Cc1cc(NC(=O)CSc2nccn2-c2ccc(Cl)cc2)no1	91.5	103% (inactive)	91.5% (inactive)	111% (inactive)	106% (inactive)	28% (inactive)	78.1	106	-1.56% (inactive)	-2.38% (inactive)
